According to publication PMC8082945 (Journal of medicinal chemistry, 2020):
Several values for one entry are separate records, joined by “and”; a condition that tells them apart may be missing. Equal values may be shown once.

Assays:
[1] = tested on: PANC-1 pancreatic cancer cells; assay: MTT cytotoxicity assay in PANC-1 cells; assay type: cell-based; conditions: read-out: IC50 PANC-1, 72 h, mean ± sd, three independent experiments
Outline: (§1)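 Cells kept in RPMI 1640 with 10% FBS, under 35 passages, mycoplasma-free. Seeded in 96-well plates and attached overnight. Exposed to test compound or DMSO for 72 h, then 0.3 mg/mL MTT for 3 h at 37 °C. Medium removed, formazan dissolved in DMSO with 15 min shaking, absorbance read at 570 nm. IC50 obtained by curve fitting; mean ± SD from at least three independent experiments.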

[2] = tested on: MIA PaCa-2 pancreatic cancer cells; assay: MTT cytotoxicity assay in MIA PaCa-2 cells; assay type: cell-based; conditions: read-out: IC50 MIA PaCa-2, 72 h, mean ± sd, three independent experiments
Outline: as §1

[3] = tested on: BxPC-3 pancreatic cancer cells; assay: MTT cytotoxicity assay in BxPC-3 cells; assay type: cell-based; conditions: read-out: IC50 BxPC-3, 72 h, mean ± sd, three independent experiments
Outline: as §1

LRPPRC and PNPT1 = assay: Immunoblot of LRPPRC and PNPT1 expression; assay type: cell-based; conditions: MIA PaCa-2 cells, 3 × IC50, 4 h
Outline: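 Cells seeded at 3.5 × 10^5 per 6-well were treated for 1 h or 4 h (H2O2 comparator 150 μM). Lysis was in RIPA with protease/phosphatase inhibitors, then sonication and BCA. 25 μg protein was run on 10% SDS-PAGE and transferred to PVDF. Blocking: 5% milk. Primary antibodies 1:500–1:1000 overnight at 4 °C, Dylight 800 secondary 1:6000 for 1 h. Infrared imaging; band densities normalized to loading controls.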

GPX4 = biological target: T1, GPX4 (Homo sapiens, UniProt P36969); assay: Cellular thermal shift assay; assay type: cell-based; conditions: pancreatic cancer cells, 100 μM, 1 h
T1 sequence (P36969 1-197): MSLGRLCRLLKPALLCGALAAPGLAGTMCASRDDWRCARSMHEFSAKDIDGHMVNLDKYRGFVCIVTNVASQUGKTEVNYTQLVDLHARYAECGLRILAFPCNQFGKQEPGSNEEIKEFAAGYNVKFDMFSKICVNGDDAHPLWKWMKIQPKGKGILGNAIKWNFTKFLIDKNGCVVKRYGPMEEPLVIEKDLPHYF
Outline: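 MIA PaCa-2 or PANC-1 cells seeded at 3 × 10^6 per 10 cm dish, attached overnight, then exposed to 100 μM test compound or DMSO for 1 h. After heating, supernatants were resolved on 10% SDS gels and immunoblotted for GPX4. Bands were quantified to derive a GPX4 melting temperature.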

[4] = tested on: mouse colon cancer cell line CT-26; assay: CT-26 subcutaneous tumor study in Balb/c mice; assay type: in vivo; conditions: n=5, preliminary study
pancreatic cancer cells = assay: Colony formation assay, drug combinations; assay type: cell-based
Outline: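 Cells seeded in 96-well plates: 300/well for MIA PaCa-2, 600/well for PANC-1 and BxPC-3; attached overnight. Partner drug added 1 h before test compound, with continuous exposure. Incubation ran 7–9 days, until control wells were 80–90% confluent. Stained with 0.05% crystal violet for 30 min, washed, dried and imaged. Synergy scored with HSA and Bliss models.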

STAT3 = assay: Immunoblot of STAT3 phosphorylation and pH2AX; assay type: cell-based; conditions: MIA PaCa-2 and PANC-1 cells, 4 h
Outline: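 Cells seeded at 3.5 × 10^5/well (6-well) and treated 4 h at indicated concentrations. Lysed in RIPA with protease and phosphatase inhibitors, sonicated and centrifuged. 25 μg protein run on 10% SDS-PAGE and transferred to PVDF. Blocked in 5% milk; primary antibodies (STAT3, pSTAT3, pH2AX, GAPDH; 1:500–1:1000) overnight at 4 °C; infrared secondary 1:6000, 1 h RT. Signals normalised to loading control.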

MIA PaCa-2 cells [5] = assay: Cellular ROS measurement; assay type: cell-based; conditions: for Cellular ROS: MIA PaCa-2 cells, 0-4 h, 30 min
Outline: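 MIA PaCa-2 cells (RPMI 1640, 10% FBS, 37 °C, 5% CO2) seeded at 1.8 × 10^4 cells/well and attached overnight. Cells loaded with 10 μM CM-H2DCFDA in HBSS for 40 min at 37 °C, then washed twice with DPBS. Test compound added in HBSS at set concentrations. Fluorescence read at Ex 483/Em 530 nm over time. TBHP served as positive control.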

PK study in CD-1 mice = assay type: in vivo; conditions: for Concentration at 7 h in mouse plasma, IP: IP 10 mg/kg, 10 mg/kg; for Concentration at 7 h in mouse plasma, IP / Concentration at 7 h in mouse plasma, PO: n=2, individual values; for Survival of mice after IV injection: IV 10 mg/kg; for Concentration at 7 h in mouse plasma, PO: PO 20 mg/kg, 20 mg/kg
Outline: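 CD-1 mice dosed IP (10 mg/kg), PO (20 mg/kg) or IV (10 mg/kg). Blood drawn at 0.5, 2, 4 and 7 h using heparinized calibrated pipettes and centrifuged at 15,000 rpm for 10 min. Plasma collected, frozen at −80 °C, and assayed by LC-MS/MS.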

GSH/GSSG ratio = assay: GSH/GSSG-Glo assay; assay type: cell-based; conditions: MIA PaCa-2 cells, 2 h and 4 h treatment
Outline: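 Luminescent GSH/GSSG-Glo kit. 15,000–20,000 cells/well attached overnight, then were treated. Medium was removed and cells were lysed in Total or Oxidized Glutathione Reagent (5 min shaking). Luciferin Generation Reagent was added for 30 min at room temperature, then Detection Reagent; luminescence was read after 15 min equilibration. Ratio from net RLU = (total glutathione − GSSG)/(GSSG/2).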

MIA PaCa-2 cells [6] = assay: Lipid ROS measurement; assay type: cell-based; conditions: 24 h treatment, BODIPY C11
Outline: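 After compound exposure, MIA PaCa-2 cells received 10 μM C11-BODIPY for 30 min at 37 °C. They were washed twice with DPBS and read in HBSS on a plate reader at Ex/Em 581/591 nm (reduced dye) and 488/510 nm (oxidized dye). The Texas Red/FITC emission ratio was calculated; significance by unpaired Student's t-test.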

[7] = Tissue distribution analysis in mice; assay type: in vivo; conditions: mouse, colon, intravenous, 10 mg/kg
Outline: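 Tissue homogenised with bead beating in dissociation solvent at five-fold tissue weight. 30 μL homogenate mixed with 30 μL acetonitrile and 140 μL internal standard, vortexed, and centrifuged at 3500 g for 10 min. Supernatant analysed by LC-MS against calibration curves made in spiked blank homogenate.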

Compound: 6-(9H-Fluoren-4-ylamino)quinazoline-5,8-dione [QD390]
- IC50 [1]: 4.7 ± 1.5 µM
- IC50 [2]: 3.1 ± 1.5 µM
- IC50 [3]: 4.5 ± 0.6 µM

Compound: CC(=O)c1cc2c(o1)C(=O)c1ccccc1C2=O [Napabucasin, reference compound]
- Protein expression of LRPPRC and PNPT1 (LRPPRC and PNPT1): decreased the protein expression of these two genes

Compound: CN1CCN(c2ccc(NC3=CC(=O)c4ncncc4C3=O)cc2)CC1 [QD394, 6-(4-(4-Methylpiperazin-1-yl)phenylamino)quinazoline-5,8-dione]
- Effect on GPX4 protein stability (CETSA) (GPX4): destabilized GPX4 protein
- Tumor shrinkage, QD394 IP group ([4]; CT-26, IP 20 mg/kg): Three out of five mice displayed tumor shrinkage
- Combination with napabucasin (pancreatic cancer cells; MIA PaCa-2 and PANC-1 cells): synergism
- Combination with As2O3 (pancreatic cancer cells; pancreatic cancer cells): sensitizes cells to As2O3
- Combination with olaparib (pancreatic cancer cells; pancreatic cancer cells): synergistic effects
- Protein expression of LRPPRC and PNPT1 (LRPPRC and PNPT1): significantly decreased their expression at 4 h
- Phosphorylation of H2AX (DNA damage biomarker) (STAT3): increased the phosphorylation of H2AX
- Phosphorylation of STAT3 (STAT3): inhibited the phosphorylation of STAT3
- Cellular ROS (MIA PaCa-2 cells [5]): time-dependent cellular ROS accumulation
- Intracellular ROS level among analogs (MIA PaCa-2 cells [5]; after 1 h compound treatment): highest level of intracellular ROS
- Concentration at 7 h in mouse plasma, IP (PK study in CD-1 mice): 5.0 ng/mL
- Survival of mice after IV injection (PK study in CD-1 mice; n=3, 10 mg/kg): two out of three mice administered with QD394 via IV injection died and 2 out of 3 mice died
- Concentration at 7 h in mouse plasma, PO (PK study in CD-1 mice): 23.3 ng/mL and 25.8 ng/mL
- GSH/GSSG ratio (GSH/GSSG ratio): significantly decreased the GSH/GSSG ratio
- Lipid ROS (lipid peroxidation) (MIA PaCa-2 cells [6]): significantly increased lipid ROS in a dose-dependent manner

Compound: CC1=C(Nc2ccc(N3CCN(C)CC3)cc2)C(=O)c2cncnc2C1=O [QD394-Me, 7-Methyl-6-((4-(4-methylpiperazin-1-yl)phenyl)amino)quinazoline-5,8-dione]
- Effect on GPX4 protein stability (CETSA) (GPX4): destabilized GPX4 protein
- Tumor shrinkage, QD394-Me IV group ([4]; CT-26, IV 10 mg/kg): Three out of five mice displayed tumor shrinkage
- concentration at 1 h [7]: ~300 ng/g
- Protein expression of LRPPRC and PNPT1 (LRPPRC and PNPT1): significantly decreased protein expression of LRPPRC and PNPT1
- Cellular ROS (MIA PaCa-2 cells [5]): significantly increased cellular ROS
- Concentration at 7 h in mouse plasma, IP (PK study in CD-1 mice): 6.7 ng/mL and 1.1 ng/mL
- Survival of mice after IV injection (PK study in CD-1 mice; n=3): all three mice that received IV injections of QD394-Me survived
- Concentration at 7 h in mouse plasma, PO (PK study in CD-1 mice): 4.2 ng/mL
- Lipid ROS (lipid peroxidation) (MIA PaCa-2 cells [6]): increased lipid ROS significantly in a dose-dependent manner
